According to ChEMBL document CHEMBL5131498, “Synthesis and biological evaluation of orally active prodrugs and analogs of para-aminosalicylic acid (PAS)” (Eur J Med Chem, 2022):
In brackets after ≈: the same amount, converted by molar mass.

What was measured:
Assay type in all cases: functional
[1] = system: Mycobacterium tuberculosis; test: Antimycobacterial activity against PAS resistant Mycobacterium tuberculosis H37Rv harboring S150G mutant assessed as inhibition of bacterial growth measured after 2 weeks by microbroth dilution method
In short: (§1)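 Diluted 1000-fold into 96-well plates with 2-fold serial compound dilutions and incubated at 37 °C for 2 weeks. Growth scored by mirror at 1 and 2 weeks. MIC is the lowest concentration completely inhibiting growth; tested in duplicate. DMSO, isoniazid and linezolid served as controls.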

[2] = system: Mycobacterium tuberculosis; test: Antimycobacterial activity against PAS resistant Mycobacterium tuberculosis H37Rv harboring E153A mutant assessed as inhibition of bacterial growth measured after 2 weeks by microbroth dilution method; in short: as §1
[3] = system: Mycobacterium tuberculosis; test: Antimycobacterial activity against multidrug resistant Mycobacterium tuberculosis H37Rv assessed as inhibition of bacterial growth measured after 2 weeks by microbroth dilution method; conditions: 336 h; in short: as §1
[4] = system: Mycobacterium tuberculosis; test: Antimycobacterial activity against PAS resistant Mycobacterium tuberculosis H37Rv harboring R49W mutant assessed as inhibition of bacterial growth measured after 2 weeks by microbroth dilution method; in short: as §1
[5] = system: Mycobacterium tuberculosis; test: Antimycobacterial activity against extensively drug resistant Mycobacterium tuberculosis H37Rv assessed as inhibition of bacterial growth measured after 2 weeks by microbroth dilution method; conditions: 336 h; in short: as §1

SMILES	MIC90 [1]	MIC90 [2]	MIC90 [3] [µM]	MIC90 [4]	MIC90 [5] [µM]
Nc1cc(O)c(C(=O)O)cc1F	>=50 uM	>=50 uM	6.3 (≈ 1.08 µg/mL)	>=50 uM	≥ 50
Nc1ccc(C(=O)O)c(O)c1 [AMINOSALICYLIC ACID]	12.5 µM (≈ 1.91 µg/mL)	12.5 µM (≈ 1.91 µg/mL)	0.2 (≈ 0.0306 µg/mL)	12.5 µM (≈ 1.91 µg/mL)	≥ 50
NNC(=O)c1ccncc1 [ISONIAZID]	0.3 µM (≈ 0.0411 µg/mL)	0.3 µM (≈ 0.0411 µg/mL)	0.4 (≈ 0.0549 µg/mL)	0.3 µM (≈ 0.0411 µg/mL)	6.3 (≈ 0.864 µg/mL)
CC(=O)NC[C@H]1CN(c2ccc(N3CCOCC3)c(F)c2)C(=O)O1 [LINEZOLID]	1.9 µM (≈ 0.641 µg/mL)	1.9 µM (≈ 0.641 µg/mL)	0.8 (≈ 0.27 µg/mL)	1.9 µM (≈ 0.641 µg/mL)	0.9 (≈ 0.304 µg/mL)
